Experimental data published in ChEMBL document CHEMBL3232791, “Synthesis and antibacterial evaluation of amino acid-antibiotic conjugates” (2014).

Columns and labels:
Type in all cases: functional
[1] = test system: Escherichia coli; experiment: Antibacterial activity against Escherichia coli DH5alpha assessed as growth inhibition at 0.125 ug/ml after 16 hrs by spectrophotometric method; conditions: DH5[alpha], read-out: GI
Summary of the method: (§1)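 Growth inhibition read as OD600 on 300 µL culture samples, with untreated control cultures taken as maximum growth. Percent inhibition = (OD600 control − OD600 treated) × 100 / OD600 control. Parent antibiotics and their conjugates were run in parallel at three concentrations per compound, in biological duplicate.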

[2] = test system: Staphylococcus aureus; experiment: Antibacterial activity against Staphylococcus aureus RN4220 assessed as growth inhibition at 2 ug/ml after 16 hrs by spectrophotometric analysis; conditions: RN4220, 16 h, read-out: GI; summary of the method: as §1
[3] = test system: Bacillus subtilis; experiment: Antibacterial activity against Bacillus subtilis 168 assessed as growth inhibition at 0.4 ug/ml after 16 hrs by spectrophotometric analysis; conditions: subsp. subtilis str. 168, 16 h, read-out: GI; summary of the method: as §1
[4] = test system: Bacillus subtilis; experiment: Antibacterial activity against Bacillus subtilis 168 assessed as growth inhibition at 0.2 ug/ml after 16 hrs by spectrophotometric analysis; conditions: subsp. subtilis str. 168, 16 h, read-out: GI; summary of the method: as §1
[5] = test system: Pseudomonas aeruginosa; experiment: Antibacterial activity against Pseudomonas aeruginosa PAO1 assessed as growth inhibition at 40 ug/ml after 16 hrs by spectrophotometric analysis; conditions: PAO1, 16 h, read-out: GI; summary of the method: as §1
[6] = test system: Bacillus subtilis; experiment: Antibacterial activity against Bacillus subtilis 168 assessed as growth inhibition at 0.1 ug/ml after 16 hrs by spectrophotometric analysis; conditions: subsp. subtilis str. 168, 16 h, read-out: GI; summary of the method: as §1
[7] = test system: Escherichia coli; experiment: Antibacterial activity against Escherichia coli DH5alpha assessed as growth inhibition at 0.0635 ug/ml after 16 hrs by spectrophotometric method; conditions: DH5[alpha], read-out: GI; summary of the method: as §1
[8] = test system: Staphylococcus aureus; experiment: Antibacterial activity against Staphylococcus aureus RN4220 assessed as growth inhibition at 4 ug/ml after 16 hrs by spectrophotometric analysis; conditions: RN4220, 16 h, read-out: GI; summary of the method: as §1
[9] = test system: Escherichia coli; experiment: Antibacterial activity against Escherichia coli DH5alpha assessed as growth inhibition at 0.5 ug/ml after 16 hrs by spectrophotometric method; conditions: DH5[alpha], read-out: GI; summary of the method: as §1
[10] = test system: Staphylococcus aureus; experiment: Antibacterial activity against Staphylococcus aureus RN4220 assessed as growth inhibition at 8 ug/ml after 16 hrs by spectrophotometric analysis; conditions: RN4220, 16 h, read-out: GI; summary of the method: as §1
[11] = test system: Pseudomonas aeruginosa; experiment: Antibacterial activity against Pseudomonas aeruginosa PAO1 assessed as growth inhibition at 10 ug/ml after 16 hrs by spectrophotometric analysis; conditions: PAO1, 16 h, read-out: GI; summary of the method: as §1
[12] = test system: Pseudomonas aeruginosa; experiment: Antibacterial activity against Pseudomonas aeruginosa PAO1 assessed as growth inhibition at 20 ug/ml after 16 hrs by spectrophotometric analysis; conditions: PAO1, 16 h, read-out: GI; summary of the method: as §1
[13] = test system: Escherichia coli; experiment: Antibacterial activity against Escherichia coli DH5alpha assessed as growth inhibition at 40 ug/ml after 16 hrs by spectrophotometric method; conditions: DH5[alpha], read-out: GI; summary of the method: as §1
[14] = test system: Staphylococcus aureus; experiment: Antibacterial activity against Staphylococcus aureus RN4220 assessed as growth inhibition at 60 ug/ml after 16 hrs by spectrophotometric analysis; conditions: RN4220, 16 h, read-out: GI; summary of the method: as §1
[15] = test system: Staphylococcus aureus; experiment: Antibacterial activity against Staphylococcus aureus RN4220 assessed as growth inhibition at 240 ug/ml after 16 hrs by spectrophotometric analysis; conditions: RN4220, 16 h, read-out: GI; summary of the method: as §1
[16] = test system: Escherichia coli; experiment: Antibacterial activity against Escherichia coli DH5alpha assessed as growth inhibition at 75 ug/ml after 16 hrs by spectrophotometric method; conditions: DH5[alpha], read-out: GI; summary of the method: as §1
[17] = test system: Escherichia coli; experiment: Antibacterial activity against Escherichia coli DH5alpha assessed as growth inhibition at 50 ug/ml after 16 hrs by spectrophotometric method; conditions: DH5[alpha], read-out: GI; summary of the method: as §1
[18] = test system: Staphylococcus aureus; experiment: Antibacterial activity against Staphylococcus aureus RN4220 assessed as growth inhibition at 120 ug/ml after 16 hrs by spectrophotometric analysis; conditions: RN4220, 16 h, read-out: GI; summary of the method: as §1

Structure (SMILES)	inhibition of growth at 0.125 µg/mL [1]	inhibition of growth at 2 µg/mL [2]	inhibition of growth at 0.4 µg/mL [3]	inhibition of growth at 0.2 µg/mL [4]	inhibition of growth at 40 µg/mL [5]	inhibition of growth at 0.1 µg/mL [6]	inhibition of growth at 0.0635 µg/mL [7]	inhibition of growth at 4 µg/mL [8]	inhibition of growth at 0.5 µg/mL [9]	inhibition of growth at 8 µg/mL [10]	inhibition of growth at 10 µg/mL [11]	inhibition of growth at 20 µg/mL [12]	inhibition of growth at 40 µg/mL [13]	inhibition of growth at 60 µg/mL [14]	inhibition of growth at 240 µg/mL [15]	inhibition of growth at 75 µg/mL [16]	inhibition of growth at 50 µg/mL [17]	inhibition of growth at 120 µg/mL [18]
O=C(NCC(=O)N1CCN(c2cc3c(cc2F)c(=O)c(C(=O)O)cn3C2CC2)CC1)OCc1ccccc1	-2.17%	45.7%	94.2%	16.2%	45%	18.5%	1.86%	50.3%	2.25%	70.8%	-14%	-1.56%	–	–	–	–	–	–
C[C@H](NC(=O)OCc1ccccc1)C(=O)N1CCN(c2cc3c(cc2F)c(=O)c(C(=O)O)cn3C2CC2)CC1	-2.93%	23.2%	91.9%	42.3%	58.2%	12.6%	-0.72%	46.1%	-1.86%	55.8%	-13.3%	-2.13%	–	–	–	–	–	–
O=C(NCCCC[C@H](NC(=O)OCc1ccccc1)C(=O)N1CCN(c2cc3c(cc2F)c(=O)c(C(=O)O)cn3C2CC2)CC1)OCc1ccccc1	4.12%	39.3%	40.4%	12.7%	84.2%	9.59%	-0.2%	51.6%	38.9%	62.9%	87.1%	89.7%	–	–	–	–	–	–
O=C(N[C@@H](Cc1ccccc1)C(=O)Nc1ccc(S(=O)(=O)Nc2ncccn2)cc1)OCc1ccccc1	–	–	–	–	–	–	–	–	–	–	–	–	0.39%	-8.23%	29.1%	3.46%	0.05%	18.2%
O=C(C[C@H](NC(=O)OCc1ccccc1)C(=O)Nc1ccc(S(=O)(=O)Nc2ncccn2)cc1)OCc1ccccc1	–	–	–	–	–	–	–	–	–	–	–	–	4.72%	-17.6%	3.48%	4.72%	3.75%	-2.44%
O=C(O)c1cn(C2CC2)c2cc(N3CCNCC3)c(F)cc2c1=O [CIPROFLOXACIN]	52.3%	48.4%	94.3%	–	89.8%	30.4%	32.5%	63.9%	77%	75.3%	91.8%	91%	–	–	–	–	–	–
Nc1ccc(S(=O)(=O)Nc2ncccn2)cc1 [SULFADIAZINE]	–	–	–	–	–	–	–	–	–	–	–	–	2.66%	-6.47%	18.1%	6.44%	8.11%	2.17%
